# Screening results (PubChem BioAssay)
# HKDC1 inh = blocks human hexokinase HKDC1 activity; recombinant HKDC1, G6PDH/diaphorase resazurin coupled fluorescence; inhibition, % at 20 µM; hit rate 0.16% among 340,000; AID 493160;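 active = inhibition above about 35% when tested at 20 µM, limit read from the data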
#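 Test system: HK5 enzyme. Quantity: 5 µg/mL HK5 final. Reagent: glucose and ATP substrates. Schedule: 90 min reaction incubation at room temperature, dark. Technique: resazurin-to-resorufin fluorescence via G6PDH and diaphorase coupling, 525/613 nm. Control set: DMSO wells with and without enzyme mix.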
# Tb hexokinase = T. brucei hexokinase 1 inhibition; recombinant TbHK1, G6PDH-coupled NADH A340; inhibition, % at 10 µM; hit rate 0.11% among 220,000; AID 1430;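 active = inhibition of 50% or more in the single-dose primary screen; inactive = inhibition below 50%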
# EP2 mod = modulators of human EP2 prostaglandin E2 receptor; EP2-expressing cells, cAMP HTRF FRET, PGE2 co-stimulation; induction, % at 25 µM; hit rate 0.83% among 260,000;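 active = compounds whose cAMP rise, as percent of the full-agonist control response, exceeds 60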;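 also: rat C6 glioma line stably carrying human EP2 under a CMV promoter; the protocol text gives 20 µM as final concentration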
# Target sequence (P43116 whole entry, looked up): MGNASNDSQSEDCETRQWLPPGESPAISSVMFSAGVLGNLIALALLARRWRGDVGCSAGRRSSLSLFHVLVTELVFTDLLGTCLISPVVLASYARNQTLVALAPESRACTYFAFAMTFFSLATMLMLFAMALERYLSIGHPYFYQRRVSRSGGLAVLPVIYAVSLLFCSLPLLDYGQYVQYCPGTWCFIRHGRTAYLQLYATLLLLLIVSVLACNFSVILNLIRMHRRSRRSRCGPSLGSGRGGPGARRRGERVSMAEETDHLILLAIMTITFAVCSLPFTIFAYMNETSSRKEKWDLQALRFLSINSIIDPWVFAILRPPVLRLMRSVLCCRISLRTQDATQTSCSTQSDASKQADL
# PGE2 EP2 inh = EP2 receptor (human) inhibition | C6 glioma cells expressing human EP2, cAMP TR-FRET; cells stimulated with saturating PGE2 | AID 1422 | inhibition, % at 25 µM | hit rate 0.52% among 260,000 | P43116;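 active = percent inhibition above 40 after rounding to a whole number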;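 also: rat C6 glioma host cells with rolipram phosphodiesterase inhibitor present; the protocol text gives 20 µM as final concentration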
# PHOSPHO1 block = PHOSPHO1 (human) inhibition; Q8TCT1; recombinant PHOSPHO1, absorbance phosphatase assay; inhibition, % at 13.3 µM; hit rate 1.1% among 290,000; AID 1565; in the data active = inhibition above about 60%
# PfGluPho inh = PfG6PD (Plasmodium falciparum) enzyme inhibition. inhibition, % at 20 µM. AID 504690. hit rate 0.78% among 350,000. PfGluPho enzyme, NADPH resazurin-diaphorase fluorescence;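 active = inhibition reaching at least a set limit at 20 µM in the primary screen, cut at about 59% in these data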
# PfG6PD confirm = confirmation of Plasmodium falciparum G6PD inhibitors. inhibition, % at 20 µM. recombinant PfGluPho, NADPH-diaphorase-resazurin fluorescence. AID 504753. hit rate 34% among 2,400. shares compounds with PfGluPho inh;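 active = inhibition of at least 50% at 20 µM in any single replicate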
# Diaphorase 10uM = counter-screen for P. falciparum G6PD inhibitors: diaphorase inhibitors, oxidizers; hit rate 39% among 820; diaphorase-coupled resazurin reduction, fluorescence, NADPH 10 uM; inhibition, % at 20 µM; shares compounds with PfGluPho inh;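 active = average inhibition reaching 50% or more with the compound at 20 µM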;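 also: resorufin red fluorescence formed as diaphorase reduces resazurin using NADPH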
# Diaphorase 30uM = inhibits diaphorase or oxidizes, flagging false PfG6PD hits | shares compounds with PfGluPho inh | Diaphorase/resazurin coupled assay, resorufin fluorescence, 30 uM NADPH | inhibition, % at 20 µM | hit rate 29% among 820;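 active = inhibition averaging 50% or more, tested at 20 µM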
# Numbers stand for hits; i = inactive; nt = no result given. This is a sample that favours compounds with a hit; in the whole collection about 2.5% have one here.
SMILES,HKDC1 inh,Tb hexokinase,EP2 mod,PGE2 EP2 inh,PHOSPHO1 block,PfGluPho inh,PfG6PD confirm,others
CCOc1ccccc1NS(=O)(=O)c1cccs1,i,i,i,i,i,99,72,Diaphorase 10uM=68;Diaphorase 30uM=61
CC(C)(C)C1=NN(CC(=O)NCCc2ccco2)C(=O)c2cc3sccc3n2C1,nt,nt,i,i,nt,nt,nt,
Clc1ss/c(=N\c2ccccn2)c1Cl,i,i,i,i,i,64,i,
CCN(C(=S)NC(=O)C1CC1)c1ccccc1,i,nt,nt,nt,i,i,nt,
CCCC(C)NC(=O)C1CCN(S(=O)(=O)c2ccc(OC)c(C)c2)CC1 (stereo not given),nt,nt,i,i,nt,nt,nt,
CC(Sc1nc(N2CCOCC2)c2c(c1C#N)CC(C)(C)OC2)C(=O)Nc1ccccc1 (stereo not given),i,i,i,i,i,60,i,
COc1ccc(C2CC(=O)N3CN(Cc4ccco4)CSC3=C2C#N)cc1 (stereo not given),i,i,i,i,i,59.2,i,
CCCn1c(SCC(=O)Nc2c(CC)cccc2CC)nnc1-c1ccco1,nt,nt,i,i,nt,nt,nt,
CCn1c(C(CC(C)C)NC(=O)Cc2cccs2)nc2cccnc21 (stereo not given),nt,nt,i,i,nt,nt,nt,
CCOc1ccc2[nH]c(=O)c(CN(Cc3cccnc3)C(=O)Nc3ccccc3OC)cc2c1,i,i,i,i,i,i,nt,
COc1ccc(C(NC(=O)c2cnc(C)cn2)c2nccn2C)cc1 (stereo not given),nt,nt,i,i,nt,nt,nt,
COc1cc(CNc2ccc(O)cc2)cc(Br)c1OCc1ccccc1F,i,i,i,i,i,60.2,i,
CCOC(=O)/C(=N/Nc1ccccc1)N1CCCc2ccccc21,i,i,i,i,i,95,i,
Clc1cccc(-c2nn3c(Cn4cnc5ccccc54)nnc3s2)c1,i,i,i,i,i,62.4,i,
CC/C(=N\Nc1ccc([N+](=O)[O-])cc1)c1ccccc1,i,i,i,i,i,74,i,
Brc1cc2[nH]cnc2c2ccccc12,i,i,i,i,i,59.3,50.4,Diaphorase 10uM=i;Diaphorase 30uM=i
O=C(O)c1cccc(NC(=S)N/N=C/c2ccccn2)c1,i,i,i,i,i,67.7,i,
CCC(C)C(=O)Nc1nc(-c2ccc3c(c2)NC(=O)CO3)cs1 (stereo not given),i,i,i,i,i,64,i,
Cc1ccc(-c2cn3c(=S)[nH]nc3s2)cc1,i,i,i,nt,67.5,65.0,i,
C=CCn1c(C)cc(C(=O)COC(=O)CCc2cc(OC)c(OC)c(OC)c2)c1C,i,nt,nt,nt,nt,80,i,
CC12CCC(C(=O)NNC(=O)c3ccccc3)(OC1=O)C2(C)C (stereo not given),i,nt,nt,nt,i,i,nt,
CC1CCCC(NCCNC(=O)c2ccco2)C1 (stereo not given),nt,nt,i,i,nt,nt,nt,
O=C(Nc1ccc(N2CCOCC2)c(Cl)c1)c1ccc(Br)o1,i,i,i,i,i,82,i,
CCOC(=O)C1CCN(C(=O)CN(c2cccc(OC)c2)S(C)(=O)=O)CC1,nt,nt,i,i,nt,nt,nt,
COc1ccccc1C1NC(=O)C(O)=C1C(C)=O (stereo not given),nt,nt,i,i,nt,nt,nt,
O=C(NC1CCCCC1)C(c1ccncc1)N(C(=O)Cc1cccs1)c1ccc(F)cc1 (stereo not given),nt,nt,i,i,nt,nt,nt,
COC(=O)C[C@H]1C2(C)CC34OC5(C)O[C@@]6([C@H](OC(C)=O)C(OC(C)=O)[C@]7(C)C(/C(=C(/O)C(C)C)C(=O)O[C@H]7c7ccoc7)[C@@]6(O5)[C@H](OC(C)=O)[C@@]3(O)C2OC(=O)C(C)C)[C@]14C (stereo not given in full),nt,nt,i,i,nt,nt,nt,
S=C(N/N=C/c1ccc2ncccc2c1)Nc1cccnc1,i,i,i,i,i,69.0,i,
CC1=CC(C)(C)Nc2ccc(OC(=O)C(Cc3ccccc3)N3C(=O)c4ccccc4C3=O)cc21 (stereo not given),i,i,i,i,i,i,nt,
